Screening data as filed in PubChem.
Sampled rows, rich in hits. Any-hit rate of the full collection: about 3.7%.
KCNQ1 act: potentiators or activators of human KCNQ1 potassium channel; AID 2648; B-score at 10 µM; P51787; actives 0.35% (n = 310,000); CHO-K1 KCNQ1, thallium flux FluxOR fluorescence; active compounds read high;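 active = fluorescence ratio B-score, a plate-corrected score, at least three library SD, with initial intensity B-score within 5 SD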
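Material: CHO-K1 cells stably expressing KCNQ1. Medium: assay buffer for compound exposure, DMSO matched across wells. Reagent: K+/Tl+ depolarizing stimulus. Compound dosing: single-concentration screen. Times: 37 °C overnight plating, 90-min dark dye load, 20-min compound pretreatment. Technique: FluxOR Tl+ flux fluorescence.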
KCNK3 block: human KCNK3 channel inhibition, primary screen; O14649; B-score at 10 µM; AID 602410; actives 0.84% (n = 340,000); CHO-KCNK3 thallium flux, FluxOR fluorescence; active compounds read low;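 active = B-score under library mean minus 4 SD, starting fluorescence ratio at most library mean plus 5 SD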;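 also: more negative B-score means stronger inhibition of thallium flux through KCNK3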
KCNQ1 inh: blocks the human KCNQ1 potassium channel | B-score at 10 µM | actives 1.3% (n = 310,000) | CHO-K1 KCNQ1, FluxOR thallium flux fluorescence; active compounds read high;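 active = compounds whose thallium flux B-score, printed positive for inhibition, exceeds three library SD while starting fluorescence stays within three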;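 also: channel opened by potassium depolarization with thallium stimulus after 20 min compound exposure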
Kir21 block: inhibitors of mouse Kir2.1 inward-rectifier potassium channel | actives 0.85% (n = 310,000) | HEK293-Kir2.1, FluxOR thallium flux fluorescence; active compounds read low | AID 1672 | B-score at 10 µM | P35561;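 active = fluorescence ratio B-score at or below minus 3 SD of library scores, with starting-brightness B-score within 2 SD, cut at about -4.2 in these data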;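 also: channel flux triggered by added potassium and thallium sulfate stimulus; B-score of peak minus minimum fluorescence over baseline after thallium stimulus; more negative B-score means stronger Kir2.1 block with less thallium influx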
hERG rescue: hERG (human) protection from proarrhythmic block; CHO-hERG, FluxOR thallium flux, dofetilide IC70 present; activation (rescue from dofetilide block), less the hit threshold, % at 10 µM; actives 0.51% (n = 310,000);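 active = activation above the mean of controls blocked by dofetilide plus 5 SD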;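 also: thallium influx through hERG after potassium depolarization seen as dye fluorescence rise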
KCNK9 block: inhibitors of human KCNK9 two-pore domain potassium channel | Q9NPC2 | HEK293 KCNK9, FluxOR thallium flux fluorescence; active compounds read low | B-score at 10 µM | actives 1.2% (n = 310,000) | AID 488922;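 active = ratio B-score over 3 SD below the library mean, with starting fluorescence within 5 SD of its mean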;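 also: negative B-score means less thallium flux so channel inhibition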
KCNK9 block conf: confirmation of human KCNK9 potassium channel inhibitors; shares compounds with KCNK9 block; HEK293 KCNK9 cells, FluxOR thallium flux fluorescence; inhibition, % at 10 µM; actives 43% (n = 4,900);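 active = thallium signal inhibited by more than 5 SD of the compound-free buffer control wells, on both duplicate plates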;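 also: 0% = assay buffer control wells without compound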
Kir2-1 spec: tests whether KCNK9 modulators also affect mouse Kir2.1. shares compounds with KCNK9 block. Kir2.1 cells, FluxOR thallium flux fluorescence. inhibition, % at 10 µM. actives 4% (n = 4,900);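 active = thallium signal drop more than 5 SD beyond the mean of the no-compound control wells, seen in both duplicate plates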;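 also: signal is fluorescence rise after thallium addition divided by baseline fluorescence; plate controls were assay buffer only for no effect and full block by chlorpromazine control for full effect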
HEK293 Tl ctr: second counter-screen for KCNK9 modulators: effect in non-induced cells; non-induced KCNK9-HEK293, FluxOR thallium flux; inhibition, % at 10 µM; actives 40% (n = 4,900); shares compounds with KCNK9 block;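 active = thallium signal drop beyond 5 SD of the untreated control mean, on both duplicate plates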;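 also: plate controls were buffer only IC0 wells for no effect and SID17386958 at its maximal inhibitory level for full effect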
KCNK3 inh conf: human KCNK3 channel inhibition, confirmation assay | shares compounds with KCNK3 block | CHO-KCNK3 thallium flux, FluxOR fluorescence; 0% buffer, 100% carvedilol maximal block | ratio percent of control, % at 10 µM | actives 99% (n = 2,400) | AID 651638;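 active = ratio percent of control, averaged over triplicates, above buffer control mean plus 5 SD, cut at about 64% in these data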;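 also: ratio is the fluorescence rise from min to max over baseline after thallium stimulus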
KCNK3 noninduced: counter-screen for KCNK3 inhibitors: effect in non-induced cells | AID 651747 | non-induced KCNK3 parental cells, FluxOR thallium flux; active compounds read low | actives 40% (n = 2,400) | thallium flux ratio (lower = more inhibition) at 10 µM | shares compounds with KCNK3 block;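 active = thallium flux ratio, averaged over three wells, more than 5 SD below the buffer control mean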;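 also: host cells are CHO cells without KCNK3 induction; ratio is peak minus trough fluorescence over baseline then normalized to buffer controls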
* marks the source's active call; other numbers are inactive results; i = inactive; x = no result shown.

SMILES	KCNQ1 act	KCNK3 block	KCNQ1 inh	Kir21 block	hERG rescue	KCNK9 block	KCNK3 inh conf	KCNK3 noninduced	others
CCN(Cc1ccccc1)C(c1cccc(C#N)c1)c1nnnn1C(C)(C)C (stereo not drawn)	i	-9.25*	i	-0.09	-1.5	-14.1*	101.7*	i	KCNK9 block conf=64.5%*;Kir2-1 spec=i;HEK293 Tl ctr=43.0%*
Fc1ccc(C(c2nnnn2CCc2ccccc2)N2CCCc3ccccc32)cc1 (stereo not drawn)	i	-9.11*	i	-0.01	-5.5	-8.29*	92.7*	0.143*	KCNK9 block conf=34.5%*;Kir2-1 spec=i;HEK293 Tl ctr=36.0%*
COc1ccccc1N(CC(=O)NCCSCc1cccc(C)c1)S(=O)(=O)c1ccccc1	i	-12.6*	9*	0.02	-18.3	-16.3*	104.7*	i	KCNK9 block conf=48.0%*;Kir2-1 spec=i;HEK293 Tl ctr=28.0%*
COc1ccc(NS(=O)(=O)c2ccc3c(c2)CCC(=O)N3)cc1O	x	i	x	x	x	x	x	x
Cc1ccc(S(=O)(=O)NCc2c(Cl)cccc2Oc2ccccc2)cc1	i	i	i	-0.61	-6.7	i	x	x
Clc1cccc(-c2nnc(SC/C=C/c3ccccc3)n2Cc2ccco2)c1	i	-11.8*	i	-3.93	-12.7	-15*	109.7*	0.153*	KCNK9 block conf=44.5%*;Kir2-1 spec=74.0%*;HEK293 Tl ctr=38.5%*
Cc1cccc(C(=O)NCC(=O)NNC(=O)c2ccccc2O)c1	i	i	i	0.6	-13.3	i	x	x
CC(C)(C)NC(=S)NC(=O)C12CC3CCC(CC(C3)C1)C2	i	i	i	0.08	-3.5	i	x	x	KCNK9 block conf=i;Kir2-1 spec=i;HEK293 Tl ctr=i
Cc1ccc(Nc2nc(CSc3nnnn3-c3ccccc3)cs2)cc1	i	i	i	0.33	-4.1	-11*	100.0*	i	KCNK9 block conf=47.0%*;Kir2-1 spec=i;HEK293 Tl ctr=35.0%*
CCCCC1(CO)C(=O)N(c2ccccc2)N(c2ccccc2)C1=O	i	i	i	0.82	-5.2	i	x	x
CN(CCOc1ccccc1)CC(=O)Nc1ccc([N+](=O)[O-])cc1Cl	i	i	i	-0.38	-9.9	i	x	x
O=C(NCc1ccc(Cl)cc1)c1ccc(NC(=O)C2CCCO2)cc1 (stereo not drawn)	i	i	i	-0.01	-10.8	i	x	x
CCn1nc(C(=O)Nc2cccc3ccccc23)c(Cl)c1Cl	i	i	i	-1.11	-16.8	-10.4*	126.3*	0.16*	KCNK9 block conf=49.0%*;Kir2-1 spec=i;HEK293 Tl ctr=36.0%*
O=C(NNC(=O)c1cc(-c2ccc(Cl)cc2)nc2ccccc12)c1csc(N2CCOCC2)n1	i	-9*	i	0.14	-17.3	-10.3*	79.7*	i	KCNK9 block conf=28.5%*;Kir2-1 spec=i;HEK293 Tl ctr=i
Cc1cccc(C)c1NC(=S)Nc1ccc(Cl)c(Cl)c1	i	-11.6*	8*	-0.49	-14.1	-9.12*	86.0*	0.144*	KCNK9 block conf=47.5%*;Kir2-1 spec=i;HEK293 Tl ctr=i
Cn1nc(C(=O)Nc2cccc(S(=O)(=O)N3CCCCC3)c2)c2ccccc2c1=O	x	i	x	x	x	x	x	x
CSc1nnc(C)c(/C=C/Nc2ccc(F)cc2)n1	i	i	i	-0.07	-3.1	i	x	x
CN(C)S(=O)(=O)c1cc(NC(=O)CSc2nn(-c3ccc(Cl)cc3)c(=S)s2)ccc1Cl	i	i	i	-0.07	-12.4	i	x	x
N#CCC(=O)Nc1ccc(C(=O)OCc2ccccc2Oc2ccccc2)cc1	i	-10.2*	i	1.2	-13.9	-10.7*	115.0*	0.151*	KCNK9 block conf=57.5%*;Kir2-1 spec=i;HEK293 Tl ctr=25.0%*
CSc1nc(Cl)c(Cc2ccc(OC(C)C)cc2)c(N(C)C)n1	i	-8.75*	i	0.01	-19.8	-8.39*	134.3*	0.133*	KCNK9 block conf=i;Kir2-1 spec=i;HEK293 Tl ctr=38.5%*
O=C(N/N=C/c1ccccc1F)c1cccc(NC(=O)c2ccccc2Cl)c1	i	-8.79*	i	1.18	-10.1	i	106.7*	0.157*
O=C(Nc1ccccc1)c1sc2cc(C(F)(F)F)cnc2c1-c1cccs1	i	-9*	i	0.56	-8.3	-8.99*	112.3*	i	KCNK9 block conf=40.5%*;Kir2-1 spec=i;HEK293 Tl ctr=34.0%*
COc1ccc(-n2nc(C(=O)NCC(=O)Nc3cc(OC)ccc3OC)c3ccccc3c2=O)cc1	i	-11.4*	i	0.17	-4.1	-13.6*	89.3*	i	KCNK9 block conf=i;Kir2-1 spec=i;HEK293 Tl ctr=i
CSc1ccc(Cl)c(C(=O)NNC(=O)c2csc(N3CCOCC3)n2)c1	i	i	i	-0.46	-14.8	i	x	x
Cc1cccc(C)c1NC(=O)c1sccc1SCc1cccc(C(F)(F)F)c1	i	-9.35*	i	0.72	-9.2	-13.6*	101.0*	0.159*	KCNK9 block conf=55.5%*;Kir2-1 spec=49.0%*;HEK293 Tl ctr=45.0%*
SMILES	KCNQ1 act	KCNK3 block	KCNQ1 inh	Kir21 block	hERG rescue	KCNK9 block	KCNK3 inh conf	KCNK3 noninduced	others
CCn1c(NC(=O)/C=C/c2ccc(F)cc2)nc2ccccc21	i	i	i	-0.73	-4.0	i	x	x
COCCNC(=O)c1c(CSc2ccccc2)noc1C(=O)NCc1ccccc1	i	i	i	1.78	-5.6	i	x	x
CCSc1nc2ccccc2n1CCOc1ccccc1	i	-10.9*	i	-1.19	-3.2	-12.4*	120.3*	i	KCNK9 block conf=28.5%*;Kir2-1 spec=i;HEK293 Tl ctr=29.5%*
CCC(C(=O)O/N=C(\N)c1cccc(C)c1)c1ccccc1 (stereo not drawn)	i	-14.6*	i	-0.41	-13.2	-9.31*	127.0*	0.151*	KCNK9 block conf=34.5%*;Kir2-1 spec=i;HEK293 Tl ctr=23.5%*
O[C@@H]([C@H](O)[C@H](O)CBr)[C@H](O)CBr	i	i	i	0.07	-7.6	i	x	x
COc1ccc(C(=O)/C=C/c2ccc(OC)c(COc3ccc(F)cc3)c2)cc1	i	-10.4*	i	1.65	-5.2	-13.1*	129.0*	0.154*	KCNK9 block conf=65.5%*;Kir2-1 spec=i;HEK293 Tl ctr=33.0%*
O=C(CN1C(=O)NC2(CCCC2)C1=O)OCCOc1ccccc1Cl	i	i	i	-0.77	-15.9	i	x	x
S=C(c1cn(Cc2ccccc2)c2ccccc12)N1CCOCC1	i	i	i	-2.61	-2.4	i	x	x
O=C(CCC(=O)N1CCOCC1)NCCc1ccc(Cl)cc1Cl	i	i	i	0	-9.6	i	x	x
COc1ccccc1/C=C(/CC(=O)NCc1ccc2c(c1)OCO2)c1nc2ccccc2s1	i	-9.31*	i	0.38	-6.4	-11.7*	125.0*	0.141*	KCNK9 block conf=56.5%*;Kir2-1 spec=i;HEK293 Tl ctr=29.0%*
Cc1c(Cl)cccc1-n1nnnc1-c1cccs1	i	-10.6*	i	-0.66	-10.2	-9.28*	107.7*	i	KCNK9 block conf=44.0%*;Kir2-1 spec=i;HEK293 Tl ctr=31.5%*
